Experimental data reported in ChEMBL document CHEMBL4834403, “Design and Synthesis of Novel Epigenetic Inhibitors Targeting Histone Deacetylases, DNA Methyltransferase 1, and Lysine Methyltransferase G9a with In Vivo Efficacy in Multiple Myeloma” (J Med Chem, 2021).

How the values were obtained:
NCI-H929 = test: Antiproliferative activity against human NCI-H929 cells assessed as inhibition of cell proliferation measured up to 72 hrs by CellTiter96 Aqueous one reagent based assay; type: functional; settings: NCI-H929, 72 h, time hrs <=72
[1] = Antiproliferative activity against human KMS-28BM cells assessed as inhibition of cell proliferation measured up to 72 hrs by CellTiter96 Aqueous one reagent based assay; type: functional; settings: time hrs <=72
JJN-3 = test: Antiproliferative activity against human JJN-3 cells assessed as inhibition of cell proliferation measured up to 72 hrs by CellTiter96 Aqueous one reagent based assay; type: functional; settings: JJN-3, 72 h, time hrs <=72
Histone deacetylase 1 = Histone deacetylase 1 (Homo sapiens, UniProt Q13547); test: Inhibition of full length human C-terminal His-tagged/C-terminal Flag-tagged HDAC1 using fluorogenic acetylated peptide as substrate incubated for 30 mins by fluorescence plate reader assay
[2] = molecular target: Histone deacetylase 3/Nuclear receptor corepressor 2 (HDAC3/NCoR2) (Homo sapiens, UniProt O15379); test: Inhibition of full length human C-terminal His-tagged HDAC3/human N-terminal GST-agged NCOR2 using fluorogenic acetylated peptide as substrate incubated for 30 mins by fluorescence plate reader assay; type: protein-complex assay
[3] = molecular target: T1, Histone-lysine N-methyltransferase EHMT2 (Homo sapiens, UniProt Q96KQ7); test: Inhibition of human G9a enzyme using histone monomethyl-H3K9 peptide as substrate incubated for 1 hr in presence of SAM by TR-FRET assay
T1 sequence (Q96KQ7 whole entry): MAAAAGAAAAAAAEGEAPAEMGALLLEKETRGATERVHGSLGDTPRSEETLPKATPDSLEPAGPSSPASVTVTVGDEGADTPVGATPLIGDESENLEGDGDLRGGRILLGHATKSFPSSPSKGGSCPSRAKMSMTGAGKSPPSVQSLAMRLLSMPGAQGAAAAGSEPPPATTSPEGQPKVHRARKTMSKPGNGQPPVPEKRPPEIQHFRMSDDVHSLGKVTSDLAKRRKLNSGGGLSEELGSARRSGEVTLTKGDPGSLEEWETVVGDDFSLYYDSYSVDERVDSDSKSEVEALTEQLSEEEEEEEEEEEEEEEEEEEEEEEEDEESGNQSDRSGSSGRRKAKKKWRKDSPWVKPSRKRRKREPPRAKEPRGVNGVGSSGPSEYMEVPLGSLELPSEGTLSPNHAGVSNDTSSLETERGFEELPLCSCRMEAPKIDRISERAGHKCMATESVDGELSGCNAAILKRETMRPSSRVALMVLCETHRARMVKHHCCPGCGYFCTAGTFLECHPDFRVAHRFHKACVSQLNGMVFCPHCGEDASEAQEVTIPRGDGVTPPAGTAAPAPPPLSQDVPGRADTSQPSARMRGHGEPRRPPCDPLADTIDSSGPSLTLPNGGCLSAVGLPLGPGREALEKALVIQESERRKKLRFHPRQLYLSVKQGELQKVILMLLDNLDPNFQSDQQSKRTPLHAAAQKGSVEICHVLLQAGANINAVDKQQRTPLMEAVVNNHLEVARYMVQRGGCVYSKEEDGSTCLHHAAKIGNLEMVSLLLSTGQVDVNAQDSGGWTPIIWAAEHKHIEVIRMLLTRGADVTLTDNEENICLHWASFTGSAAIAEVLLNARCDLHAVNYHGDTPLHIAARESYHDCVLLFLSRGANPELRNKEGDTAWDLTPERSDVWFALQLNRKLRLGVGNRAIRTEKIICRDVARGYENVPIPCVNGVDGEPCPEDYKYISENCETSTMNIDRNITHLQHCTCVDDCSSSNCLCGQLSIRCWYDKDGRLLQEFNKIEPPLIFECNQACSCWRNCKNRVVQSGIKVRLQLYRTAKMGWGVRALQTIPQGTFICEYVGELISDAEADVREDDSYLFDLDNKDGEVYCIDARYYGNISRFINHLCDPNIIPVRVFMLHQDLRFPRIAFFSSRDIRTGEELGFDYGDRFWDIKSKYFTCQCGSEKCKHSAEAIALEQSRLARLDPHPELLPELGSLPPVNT

MM1.S = test: Antiproliferative activity against human MM1.S cells assessed as inhibition of cell proliferation measured up to 72 hrs by CellTiter96 Aqueous one reagent based assay; type: functional
THLE-2 = test: Cytotoxicity against human THLE-2 cells assessed as decrease in cell viability measured after 72 hrs by Vialight-plus cell proliferation assay; type: cell-based; settings: thle-2, 72 h
In short: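 Human THLE-2 cells exposed to compound for 72 h. Cytotoxicity reported as LC50 and pLC50, averaged from at least two independent experiments on different days.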

[4] = time hrs <=72, read-out: pGI50 (converted)

Sequence of Histone deacetylase 1 (Q13547 whole entry): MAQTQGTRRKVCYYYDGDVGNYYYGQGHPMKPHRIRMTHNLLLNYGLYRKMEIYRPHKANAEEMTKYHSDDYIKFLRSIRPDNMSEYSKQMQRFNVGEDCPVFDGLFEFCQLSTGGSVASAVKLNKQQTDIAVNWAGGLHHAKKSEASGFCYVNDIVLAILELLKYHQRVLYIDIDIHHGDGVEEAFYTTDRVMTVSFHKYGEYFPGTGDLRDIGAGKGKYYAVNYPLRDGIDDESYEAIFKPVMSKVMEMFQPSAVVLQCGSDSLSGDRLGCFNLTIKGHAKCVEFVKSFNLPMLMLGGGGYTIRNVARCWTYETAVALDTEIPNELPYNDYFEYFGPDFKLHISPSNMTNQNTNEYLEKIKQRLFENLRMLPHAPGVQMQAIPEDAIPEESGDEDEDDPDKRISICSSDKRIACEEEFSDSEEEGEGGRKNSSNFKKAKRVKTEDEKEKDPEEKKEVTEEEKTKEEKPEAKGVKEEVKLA
Sequence of Histone deacetylase 3/Nuclear receptor corepressor 2 (HDAC3/NCoR2) (O15379 whole entry): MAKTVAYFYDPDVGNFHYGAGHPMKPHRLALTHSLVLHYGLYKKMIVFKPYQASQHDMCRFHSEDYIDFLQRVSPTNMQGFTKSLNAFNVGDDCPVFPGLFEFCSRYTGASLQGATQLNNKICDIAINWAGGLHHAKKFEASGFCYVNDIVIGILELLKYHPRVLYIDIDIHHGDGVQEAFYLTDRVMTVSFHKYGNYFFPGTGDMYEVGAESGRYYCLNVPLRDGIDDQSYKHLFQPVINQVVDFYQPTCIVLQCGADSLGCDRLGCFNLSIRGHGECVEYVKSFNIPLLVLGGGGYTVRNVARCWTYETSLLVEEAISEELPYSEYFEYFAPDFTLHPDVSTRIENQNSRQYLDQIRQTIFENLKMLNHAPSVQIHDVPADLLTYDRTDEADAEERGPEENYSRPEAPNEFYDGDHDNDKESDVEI
Sequence of Histone deacetylase 3/Nuclear receptor corepressor 2 (HDAC3/NCoR2) (Q9Y618 whole entry, further chain): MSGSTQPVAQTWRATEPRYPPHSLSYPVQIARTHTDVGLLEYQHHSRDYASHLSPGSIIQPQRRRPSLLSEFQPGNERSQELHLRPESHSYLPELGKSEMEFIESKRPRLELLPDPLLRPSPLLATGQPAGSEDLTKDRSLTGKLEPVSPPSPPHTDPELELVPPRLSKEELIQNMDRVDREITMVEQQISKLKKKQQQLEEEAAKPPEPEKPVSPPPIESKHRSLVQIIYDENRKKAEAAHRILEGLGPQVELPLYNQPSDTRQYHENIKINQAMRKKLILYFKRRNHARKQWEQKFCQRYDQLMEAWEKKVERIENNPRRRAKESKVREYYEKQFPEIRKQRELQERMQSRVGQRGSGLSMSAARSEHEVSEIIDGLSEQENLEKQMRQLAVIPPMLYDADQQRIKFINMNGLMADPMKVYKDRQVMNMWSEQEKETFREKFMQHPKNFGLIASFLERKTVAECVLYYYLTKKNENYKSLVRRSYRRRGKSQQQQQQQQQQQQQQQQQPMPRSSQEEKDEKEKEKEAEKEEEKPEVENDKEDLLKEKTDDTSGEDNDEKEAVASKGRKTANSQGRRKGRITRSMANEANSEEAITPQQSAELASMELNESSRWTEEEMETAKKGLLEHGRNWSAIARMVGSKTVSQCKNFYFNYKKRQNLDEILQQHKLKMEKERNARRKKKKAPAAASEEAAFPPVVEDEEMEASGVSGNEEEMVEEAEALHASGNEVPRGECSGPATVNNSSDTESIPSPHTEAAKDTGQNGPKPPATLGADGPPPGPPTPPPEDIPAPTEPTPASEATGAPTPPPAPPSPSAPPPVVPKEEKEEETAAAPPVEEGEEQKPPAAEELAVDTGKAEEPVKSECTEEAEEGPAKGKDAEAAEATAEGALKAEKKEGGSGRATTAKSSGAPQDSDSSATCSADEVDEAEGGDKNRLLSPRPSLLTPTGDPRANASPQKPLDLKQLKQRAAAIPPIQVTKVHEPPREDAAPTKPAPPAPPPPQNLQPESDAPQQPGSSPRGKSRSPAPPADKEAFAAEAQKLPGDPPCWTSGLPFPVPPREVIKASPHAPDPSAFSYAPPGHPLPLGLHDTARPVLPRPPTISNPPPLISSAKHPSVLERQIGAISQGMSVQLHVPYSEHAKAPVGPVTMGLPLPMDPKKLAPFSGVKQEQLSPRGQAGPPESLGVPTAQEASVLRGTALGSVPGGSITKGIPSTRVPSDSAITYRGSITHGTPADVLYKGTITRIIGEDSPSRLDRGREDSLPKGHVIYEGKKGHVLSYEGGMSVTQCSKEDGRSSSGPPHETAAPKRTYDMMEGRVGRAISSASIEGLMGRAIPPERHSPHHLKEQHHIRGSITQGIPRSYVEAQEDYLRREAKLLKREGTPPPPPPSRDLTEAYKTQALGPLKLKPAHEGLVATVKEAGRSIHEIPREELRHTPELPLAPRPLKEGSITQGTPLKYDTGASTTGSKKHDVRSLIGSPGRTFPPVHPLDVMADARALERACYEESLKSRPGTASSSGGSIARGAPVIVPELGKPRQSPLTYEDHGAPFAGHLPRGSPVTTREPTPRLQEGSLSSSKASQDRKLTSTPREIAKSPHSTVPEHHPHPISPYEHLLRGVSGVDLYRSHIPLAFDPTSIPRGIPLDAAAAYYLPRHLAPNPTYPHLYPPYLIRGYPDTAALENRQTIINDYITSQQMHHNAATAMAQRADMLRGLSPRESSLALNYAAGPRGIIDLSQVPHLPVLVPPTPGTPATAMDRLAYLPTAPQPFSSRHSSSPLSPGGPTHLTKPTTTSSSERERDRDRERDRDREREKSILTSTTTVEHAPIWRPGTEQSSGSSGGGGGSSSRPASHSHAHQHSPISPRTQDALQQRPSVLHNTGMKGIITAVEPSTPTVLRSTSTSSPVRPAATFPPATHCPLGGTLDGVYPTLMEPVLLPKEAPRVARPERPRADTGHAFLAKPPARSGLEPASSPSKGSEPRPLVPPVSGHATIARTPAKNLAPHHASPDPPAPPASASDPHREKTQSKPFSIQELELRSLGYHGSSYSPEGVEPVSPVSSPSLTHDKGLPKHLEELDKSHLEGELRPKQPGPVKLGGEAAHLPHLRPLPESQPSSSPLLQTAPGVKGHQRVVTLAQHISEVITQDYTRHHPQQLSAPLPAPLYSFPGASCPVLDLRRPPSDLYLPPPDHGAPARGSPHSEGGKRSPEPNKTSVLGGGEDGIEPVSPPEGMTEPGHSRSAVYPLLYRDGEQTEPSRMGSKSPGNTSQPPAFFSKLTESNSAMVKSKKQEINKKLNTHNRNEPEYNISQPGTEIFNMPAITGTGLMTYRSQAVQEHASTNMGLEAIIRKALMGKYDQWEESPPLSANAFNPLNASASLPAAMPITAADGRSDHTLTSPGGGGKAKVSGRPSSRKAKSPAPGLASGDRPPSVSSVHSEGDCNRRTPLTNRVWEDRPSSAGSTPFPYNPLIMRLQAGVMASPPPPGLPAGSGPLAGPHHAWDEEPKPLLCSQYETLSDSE

Compound: COc1cc2c(NCC3CCN(c4ncc(C(=O)NO)cn4)CC3)cc(-c3ccc(C)o3)nc2cc1OCCCN1CCCC1
- GI50 (NCI-H929): 981 nM
- GI50 [1]: 1300 nM
- GI50 (JJN-3): 6040 nM
- IC50 (Histone deacetylase 1): 3 nM
- IC50 [2]: 5 nM
- IC50 [3]: 269 nM
- GI50 (MM1.S; time hrs <=72, read-out: GI50): 2080 nM
- GI50 (MM1.S; [4]): 2090 nM
- LC50 (THLE-2): 10900 nM
- pLC50 (THLE-2): 4.96

Compound: COc1cc2nc(-c3ccc(C)o3)cc(NCC3CCN(c4ncc(C(=O)NO)cn4)CC3)c2cc1OC
- GI50 (NCI-H929): 103 nM
- GI50 [1]: 547 nM
- GI50 (JJN-3): 482 nM
- IC50 (Histone deacetylase 1): 7 nM
- IC50 [2]: 18 nM
- IC50 [3]: > 10000 nM
- GI50 (MM1.S; time hrs <=72, read-out: GI50): 32 nM
- GI50 (MM1.S; [4]): 31.6 nM
- LC50 (THLE-2): 794 nM
- pLC50 (THLE-2): 6.1
